Assay [1] is described as follows: Cytostatic activity against human PE/CA-PJ15 cells preincubated for 24 hrs under serum free condition followed by compound washout and further incubation for 48 hrs in presence of serum by MTT assay. It counts as functional, cell-based. The method, boiled down: (§1)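 Cells were grown at 37 °C in 5% CO2 in medium with 10% heat-inactivated FBS (20% for OVCAR-3) plus penicillin/streptomycin. The medium was RPMI-1640 for most lines, DMEM for U-87 MG and MRC-5, and IMDM for PE/CA-PJ lines. Seeding was 3×10^3–10×10^3 cells per well. Cells had 24 h compound exposure, a wash, and 48 h further culture. Read-out was MTT, normalized to untreated cells and fitted by nonlinear regression for IC50.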

The subject of a further assay is A2058. In words: Cytostatic activity against human A2058 cells preincubated for 24 hrs under serum free condition followed by compound washout and further incubation for 48 hrs in presence of serum by MTT assay. In kind it is functional, cell-based. The method, boiled down: as §1
For assay [2], the system named is HepG2. In words: Cytostatic activity against human HepG2 cells preincubated for 24 hrs under serum free condition followed by compound washout and further incubation for 48 hrs in presence of serum by MTT assay. In kind it is functional, cell-based. The method, boiled down: as §1
A general note: Tetrazolium assays rely on reduction of a dye to a coloured formazan, in cell work by metabolically active cells.

Assay [3] relates to HepG2. The assay can be described thus: Potency index, ratio of compound IC50 to Daunomycin IC50 for human HepG2 cells preincubated for 24 hrs under serum free condition followed by compound washout and further incubation for 48 hrs in presence of serum by MTT assay. In kind it is functional.
Assay [4] has as its system HT-29. In words: Antitumor activity against human HT-29 cells xenografted in SCID mouse assessed as decrease in number of Ki-67 positive cells measured as proliferation index at 38.3 mg/kg, ip administered thrice in first week (on days 13, 16, 20, 23 and 27) and twice in second week starting from 13 days post inoculation measured at day 30 post inoculation by KI-67-staining based light microscopic analysis (reference value: 100%). It counts as functional. More on the design: scale not given: the % may be the effect or the level left. The method, boiled down: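 Tumours from the SCID HT-29 orthotopic study were formalin-fixed and paraffin-embedded, cut at 2 µm, and given citrate pH 6 retrieval at 98 °C for 40 min. They were stained with anti-human Ki-67 (1:40, 1 h RT), then a biotinylated link, HRP polymer and AEC. Ki-67+ cells were counted in 5 fields per tumour at 40× magnification. The proliferation index is the % positive cells.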
(In xenograft studies the graft and the host belong to different species.)

For assay [5], the system named is HT-29. The assay can be described thus: Cytostatic activity against human HT-29 cells preincubated for 24 hrs under serum free condition followed by compound washout and further incubation for 48 hrs in presence of serum by MTT assay. It counts as functional, cell-based. The method, boiled down: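 HT-29 cells were exposed to the compound for 24 h, washed, and kept a further 48 h. Viability was read by MTT. Absorbances were normalized to untreated controls and fitted by nonlinear regression to dose-response curves to give IC50.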

A short description of assay [6]: Stability in serum free medium at 30 uM incubated for 3 hrs by LC/MS analysis. The method, boiled down: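 Conjugates (30 μM) were incubated at 37 °C in serum-free medium. Samples were taken at 0 and 3 h, quenched with acetic acid, lyophilised, desalted on C18 spin columns and analysed by LC-MS.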
The next assay deals with PANC-1. In words: Potency index, ratio of compound IC50 to Daunomycin IC50 for human PANC1 cells preincubated for 24 hrs under serum free condition followed by compound washout and further incubation for 48 hrs in presence of serum by MTT assay. It counts as functional.
The subject of the next assay is MDA-MB-231. The assay can be described thus: Cytostatic activity against human MDA-MB-231 cells preincubated for 24 hrs under serum free condition followed by compound washout and further incubation for 48 hrs in presence of serum by MTT assay. In kind it is functional, cell-based. The method, boiled down: as §1

Where a SMILES comes first, the peptide text is derived from it. The star is where a group is joined. X1 = COc1cccc2c1C(=O)c1c(O)c3c(c(O)c1C2=O)C[C@@](O)(/C(C)=N/OCC(=O)*)C[C@@H]3O[C@H]1C[C@H](N)[C@H](O)[C@H](C)O1

Consider `COc1cccc2c1C(=O)c1c(O)c3c(c(O)c1C2=O)C[C@@](O)(/C(C)=N/OCC(=O)N[C@@H](CC(C)C)C(=O)N[C@@H](CCCNC(=N)N)C(=O)N[C@@H](CCCNC(=N)N)C(=O)N[C@@H](Cc1ccc(O)cc1)C(=O)N[C@H](C(=O)N[C@@H](Cc1cnc[nH]1)C(=O)N[C@@H](CC(C)C)C(=O)N[C@@H](Cc1ccccc1)C(=O)N[C@@H](Cc1ccc(O)cc1)C(=O)N[C@@H](C)C(=O)N[C@H](C(N)=O)[C@@H](C)O)C(C)C)C[C@@H]3O[C@H]1C[C@H](N)[C@H](O)[C@H](C)O1` (X1-LRRYVHLFYAT-NH2), for which the IC50 in assay [1] was 7.4 µM; with A2058 it was 3.5 µM; in the assay with HepG2 [2], 4.7 µM; in the assay on HT-29 [5], 6.5 to 11.6 µM; in the assay on MDA-MB-231 it was 4.6 µM. In addition, the “Ratio IC50” value with HepG2 [3] is 220.2; with PANC-1, 57.7. For the same compound, in the assay with HT-29 [4], the Activity is listed as 58%. The Stability entry in [6] was “Stable”.

Usually IC50 stands for the concentration needed to halve the response being measured.

For the origin of these results see ChEMBL document CHEMBL4350976, “Sequence modification of heptapeptide selected by phage display as homing device for HT-29 colon cancer cells to improve the anti-tumour activity of drug delivery systems” (Eur J Med Chem, 2019).
